Series [1] relates to Human immunodeficiency virus 1. Put plainly: Antiviral activity against HIV1 3B infected in human CEM-SS cells assessed as inhibition of virus-induced cytopathic effect after 6 days by MTS assay. In kind it is functional. The conditions noted are these: for EC50: Human immunodeficiency virus 1, 3B, 144 h, read-out: ED50 (the source's name). The method, boiled down:
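CEM-SS cells split 1:2 the day before, then washed and resuspended at (2-3) × 10^4 cells/mL in RPMI 1640 with 10% heat-inactivated FBS, 4 mM L-glutamine, penicillin/streptomycin. Compounds diluted in complete medium. HIV-1 IIIB added at ~2 ng p24/mL (MOI ~0.4). Incubated 6 days at 37 °C, 5% CO2. MTS/PES added (final 317 µg/mL and 50 µM) for 4 h. Read at 490/650 nm as % CPE reduction; five-concentration dose-response.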
A general note: Cytopathic effects are the visible damage that an infection or toxin causes in cultured cells.

Series [2] has as its system LNCaP. Nature of the series: Cytotoxicity against human LNCAP cells. In kind it is functional. The conditions noted are these: read-out: ED50 (the source's name).
For series [3], the system named is Col2. Nature of the series: Cytotoxicity against human Col2 cells. In kind it is functional. The conditions noted are these: read-out: ED50 (the source's name).
The nature of series [4]: Cytotoxicity against human CEM-SS cells after 6 days by MTS assay. It is filed as cell-based. The method, boiled down:
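CEM-SS cells split 1:2 the day before, then washed and resuspended at (2-3) × 10^4 cells/mL in RPMI 1640 with 10% heat-inactivated FBS, 4 mM L-glutamine, penicillin/streptomycin. Compounds diluted in complete medium, virus omitted (toxicity controls). 6 days at 37 °C, 5% CO2; MTS/PES added (final 317 µg/mL and 50 µM), 4 h further, A490/650. CC50 = 50% cytotoxic concentration.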
Background: Tetrazolium dyes change colour on reduction, which living cells bring about.

Series [5] deals with Lu1. Nature of the series: Cytotoxicity against human Lu1 cells. It is filed as functional. The conditions noted are these: read-out: ED50 (the source's name).
Series [6] relates to HUVEC. Nature of the series: Cytotoxicity against HUVEC cells. It is filed as functional. The conditions noted are these: Homo sapiens, read-out: ED50 (the source's name).
Series [7] has as its system Human immunodeficiency virus 1. Nature of the series: Antiviral activity against HIV1 3B infected in human HOG.R5 cells after 4 days. In kind it is functional, organism-based. The conditions noted are these: Human immunodeficiency virus 1, 3B, HOG.R5, 96 h. The method, boiled down: (§1)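 GFP reporter HOG.R5 cells in microtiter wells infected with HIV-1 IIIB (2.5 ng/mL p24) with test agent present. Fluorescence read after 4 days. Selectivity index taken as CC50 in uninfected parallel HOG.R5 cultures divided by antiviral IC50.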

For series [8], the system named is KB. Put plainly: Cytotoxicity against human KB cells. In kind it is functional. The conditions noted are these: read-out: ED50 (the source's name).
For series [9], the system named is SK-MEL-2. Put plainly: Cytotoxicity against human SK-MEL-2 cells. The conditions noted are these: read-out: ED50 (the source's name). In kind it is functional.
The nature of series [10]: Selectivity index, ratio of CC50 for human HOG.R5 cells to IC50 for HIV1 3B. In kind it is functional. Summed up: as §1
The nature of series [11]: Cytotoxicity against human HOG.R5 cells after 4 days. In kind it is cell-based. Summed up:
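GFP-based HOG.R5 reporter cells in microtiter wells treated with compounds without virus, in parallel with HIV-1 IIIB-infected (2.5 ng/mL p24) cultures. After 4 days, viability judged by combined microscopic and fluorometric measurement. CC50 = concentration mediating 50% cytotoxicity.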

In series [12] the test system is Human immunodeficiency virus 1. Put plainly: Antiviral activity against HIV1 3B infected in human CEM-SS cells assessed as inhibition of virus-induced cytopathic effect at 2.7 uM after 6 days by MTS assay. In kind it is functional. The conditions noted are these: Human immunodeficiency virus 1, 3B, 144 h. Summed up:
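CEM-SS cells split 1:2 the day before, then washed and resuspended at (2-3) × 10^4 cells/mL in RPMI 1640 with 10% heat-inactivated FBS, glutamine and antibiotics. Infected with HIV-1 IIIB (~2 ng p24/mL, MOI ~0.4) alongside test agent. Incubated 6 days at 37 °C, 5% CO2. MTS/PES added (final 317 µg/mL and 50 µM) for 4 h. Absorbance read at 490/650 nm and reported as % CPE reduction.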

A short description of series [13]: Cytotoxicity against human HOG.R5 cells at 40 ug/ml after 4 days. The conditions noted are these: 96 h. It is filed as cell-based. Summed up: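 HOG.R5 cultures run in parallel with the infection assay, given identical test-agent concentrations with virus omitted. After 4 days, viability monitored by microscopic and fluorometric measurement and CC50 derived.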

The subject of series [14] is CEM-SS. Nature of the series: Cytotoxicity against human CEM-SS cells at 40 ug/ml after 6 days by MTS assay. It is filed as cell-based. The conditions noted are these: 144 h. The method, boiled down:
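Run alongside the CPE assay as uninfected toxicity controls. CEM-SS cells at (2-3) × 10^4 cells/mL in RPMI 1640 with 10% heat-inactivated FBS and 4 mM L-glutamine, plus compound without virus. After 6 days at 37 °C, MTS/PES added (final 317 µg/mL and 50 µM) for 4 h. Absorbance at 490/650 nm gives % viability and CC50.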

Series [15] can be described thus: Selectivity index, ratio of CC50 for human CEM-SS cells to IC50 for HIV1 3B. In kind it is functional. The method, boiled down:
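CEM-SS cells at (2-3) × 10^4 cells/mL in RPMI 1640/10% FBS infected with HIV-1 IIIB (~2 ng p24/mL, MOI ~0.4) in presence of compounds. After 6 days at 37 °C, viability by MTS/PES reduction (4 h, A490/650). ED50 is 50% cytoprotection against viral CPE. SI = CC50 in uninfected parallel cells / ED50.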

These results are taken from ChEMBL document CHEMBL1148153, “New 3-O-acyl betulinic acids from Strychnos vanprukii Craib” (J Nat Prod, 2004).

For orientation: CC50 means the concentration that lowers cell viability or growth by half. Read a low CC50 as greater toxicity to the cells. A word on the IC50: it is the concentration that gives 50% inhibition. As for `C=C(C)[C@@H]1CC[C@]2(C(=O)O)CC[C@]3(C)[C@H](CC[C@@H]4[C@@]5(C)CC[C@H](OC(=O)/C=C\c6ccc(O)c(OC)c6)C(C)(C)[C@@H]5CC[C@]43C)[C@@H]12`, the Activity result in [1] was “Toxic”. Further, the EC50 in series [2] is 5.2 µM; in series [3], 7.4 µM; in series [5], 15.7 µM; in series [6], 6.2 µM; in series [8], 5.4 µM; in series [9], 3.8 µM. In series [4], the CC50 at 144 h was less than 1.6 µM. Also, the IC50 in [7] was found to be 11.1 µM. Besides, the “Ratio CC50/IC50” value in series [10] was 2. For the same compound, the CC50 at 96 h in series [11] was determined as 22.2 µM.
`C=C(C)[C@@H]1CC[C@]2(C(=O)O)CC[C@]3(C)[C@H](CC[C@@H]4[C@@]5(C)CC[C@H](OC(=O)/C=C/c6ccc(O)c(OC)c6)C(C)(C)[C@@H]5CC[C@]43C)[C@@H]12`: in series [1], the Activity entry is “Toxic”. Further, the EC50 in series [2] is 3.2 µM; in series [3] it was 5.4 µM; in series [5], 8.5 µM; in series [6], 9.5 µM; in series [8], 2.5 µM; in series [9] it was 3.8 µM. This compound also displayed a CC50 at 144 h in series [4] of less than 1.6 µM. For the same compound, in series [7], the IC50 was found to be 5.1 µM. For the same compound, the “Ratio CC50/IC50” value in [10] is recorded as 3. The compound further had a CC50 at 96 h in [11] of 13.4 µM.
The inhibition is the share of the control response that was lost under treatment. Take `C[C@H]1[C@H](C)CC[C@]2(C(=O)O)CC[C@]3(C)C(=CC[C@@H]4[C@@]5(C)CC[C@H](O)C(C)(C)[C@@H]5CC[C@]43C)[C@H]12` [URSOLIC ACID]: the inhibition at 2.7 µM in series [12] came out at 22%. In addition, in series [4], the half-maximal cytotoxic concentration (CC50) at 144 h worked out at 21.9 µM. In series [7], this compound came in with an IC50 of 14.4 µM. The “Ratio CC50/IC50” value in [10] turned out to be 1. In addition, in [11], the CC50 at 96 h worked out at 15.4 µM.
For `Nc1ccn([C@@H]2CS[C@H](CO)O2)c(=O)n1` [LAMIVUDINE], the Activity entry in series [13] and in series [14] was “Non-toxic” throughout. Moreover, the EC50 in series [1] was 0.36 µM.
`C=C(C)[C@@H]1CC[C@]2(C(=O)O)CC[C@]3(C)[C@H](CC[C@@H]4[C@@]5(C)CC[C@H](OC(=O)/C=C\c6ccc(O)cc6)C(C)(C)[C@@H]5CC[C@]43C)[C@@H]12`: in [1], the Activity result was “Toxic”. The EC50 in [2] is 3.2 µM; in series [3], 6 µM; in [5], 11 µM; in [6] it was 6.8 µM; in [8] it was 4.3 µM; in [9], 3.8 µM. In [4], this compound registered a CC50 at 144 h of less than 1.7 µM. In series [7], this compound registered an IC50 of 8 µM. Moreover, the “Ratio CC50/IC50” value in series [10] stood at 2. It took 15.9 µM to reach half-maximal cytotoxicity in series [11] (CC50 at 96 h).
Consider `C=C(C)[C@@H]1CC[C@]2(C(=O)O)CC[C@]3(C)[C@H](CC[C@@H]4[C@@]5(C)CC[C@H](O)C(C)(C)[C@@H]5CC[C@]43C)[C@@H]12` [BETULINIC ACID], for which the entries for the “Ratio CC50/IC50” value in series [15] and in series [10] were 3 and 5, respectively. For the same compound, the EC50 in series [1] was found to be 2 µM; in series [2], 27.4 µM; in series [3], 43.9 µM; in [5], 40.6 µM; in series [6] it was 28.7 µM; in series [8], 35.7 µM. In series [9], the EC50 is 1.3 µM. Besides, the CC50 at 144 h in series [4] was 5.9 µM. In addition, in series [7], it took 3.1 µM to reach half-maximal inhibition (IC50). Besides, in [11], it took 16.7 µM to reach half-maximal cytotoxicity (CC50 at 96 h).
For `Cc1c(O)cccc1C(=O)N[C@@H](CSc1ccccc1)[C@H](O)CN1C[C@H]2CCCC[C@H]2C[C@H]1C(=O)NC(C)(C)C`, the Activity result in series [13] and in series [14] was “Non-toxic” each time. For the same compound, the EC50 in series [1] came to 0.03 µM. Further, half-maximal inhibition in [7] (IC50) required 0.09 µM.
For the compound `CC(C)Nc1cccnc1N1CCN(C(=O)c2cc3cc(NS(C)(=O)=O)ccc3[nH]2)CC1.CS(=O)(=O)O` [DELAVIRDINE MESYLATE], the Activity result in series [13] and in series [14] was “Non-toxic” each time. The EC50 in series [1] turned out to be 0.06 µM. In series [7], this compound returned an IC50 of 0.02 µM.
On to `C=C(C)[C@@H]1CC[C@]2(C(=O)O)CC[C@]3(C)[C@H](CC[C@@H]4[C@@]5(C)CC[C@H](OC(=O)/C=C/c6ccc(O)cc6)C(C)(C)[C@@H]5CC[C@]43C)[C@@H]12`, for which, in series [1], the Activity entry was “Toxic”. Besides, the EC50 in series [2] was 5.7 µM; in series [3], 6.6 µM; in series [5], 12.1 µM; in series [6], 5.3 µM; in series [8], 5.5 µM; in [9], 4.2 µM. The compound further returned a CC50 at 144 h in [4] of less than 1.7 µM. The compound also displayed an IC50 in [7] of 5.6 µM. Also, the “Ratio CC50/IC50” value in series [10] is given as 3. The same compound came in with a CC50 at 96 h in [11] of 14.3 µM.
With `CCCc1cc(=O)oc2c3c(c4c(c12)OC(C)(C)C=C4)O[C@H](C)[C@@H](C)[C@@H]3O` [CALANOLIDE A], the Activity entry in series [13] and in series [14] was “Non-toxic” each time. Also, the EC50 in [1] is 0.31 µM. The same compound showed an IC50 in [7] of 0.07 µM.
